{"source": "ChEMBL document CHEMBL1156500", "about": "“Characterization of the metabolic activation of hepatitis C virus nucleoside inhibitor beta-D-2'-Deoxy-2'-fluoro-2'-C-methylcytidine (PSI-6130) and identification of a novel active 5'-triphosphate species” (J Biol Chem, 2007)", "key": {"Hepatitis C virus [1]": {"test_system": "Hepatitis C virus", "assay": "Inhibition of RNA synthesis activity of […]", "set-up": "species or system Hepatitis C virus subtype 1b, Con1"}, "Hepatitis C virus [2]": {"test_system": "Hepatitis C virus", "assay": "Inhibition of RNA synthesis activity of […] 1b Con1 replicase", "set-up": "species or system Hepatitis C virus subtype 1b", "in_short": "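Membrane-associated native replication complexes were isolated from 2209-23 replicon cells, with 20 μl reactions. One format used 2.5×10^6 cell equivalents for 60 min. The other used 3.1×10^6 cell equivalents for 90 min in 50 mM HEPES pH 7.5, 5 mM MgCl2, actinomycin D, 1 mM ATP/GTP/CTP, 0.4 μM [α-33P]UTP and a creatine phosphate regeneration system.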"}}, "data": [{"smiles": "C[C@@]1(F)[C@H](O)[C@@H](COP(=O)(O)OP(=O)(O)OP(=O)(O)O)O[C@H]1n1ccc(=O)[nH]c1=O", "note": "[GS-461203]", "values": [{"measurement": "Ki", "setting": "Hepatitis C virus [1]", "result": 141, "unit": "nM"}, {"measurement": "IC50", "setting": "Hepatitis C virus [1]; Hepatitis C virus, Con1", "result": 520, "unit": "nM"}, {"measurement": "IC50", "setting": "Hepatitis C virus [2]", "result": 1190, "unit": "nM"}]}]}
